Results pooled from the literature.
Compare with care: the assays were run in different laboratories.
Target: Protein kinase C epsilon type (PRKCE, Homo sapiens, UniProt Q02156)

`Nc1nc(Nc2ccc(S(N)(=O)=O)cc2)nn1C(=O)c1c(F)cccc1F` has a remaining signal of 97.2% (cell-free assay; 0.5 µM).
`Cn1cncc1C1=CN(c2ncnc3[nH]cnc23)CCS1` has an inhibition of 25.8% (enzyme activity, inhibitor, radiometric; 50 nM).
For `CCCCN(CCCC)C(=O)CN1C[C@@H](c2cc(OC)c3c(c2)OCO3)[C@H](C(=O)O)[C@H]1CC(C)(C)CCC`, the remaining binding was 100% (cell-free assay, competition with immobilised ligand; 1 µM).
With `N#CCCc1ccc2c(c1)-c1[nH]c3ccc([N+](=O)[O-])cc3c1CC(=O)N2` the remaining signal was 95.4% (cell-free assay; 0.5 µM).
`CN(C)CC#Cc1ccc(OCCCc2sc(N3CCc4cccc(C(=O)Nc5nc6ccccc6s5)c4C3)nc2C(=O)O)c(F)c1` gave a remaining binding of 100% (cell-free assay, competition with immobilised ligand; 1 µM).
`CNC(=O)c1cc(Oc2ccc(NC(=O)Nc3ccc(Cl)c(C(F)(F)F)c3)cc2)ccn1` has a remaining signal of 96.4% (cell-free assay; 0.5 µM).
`CNCc1ccccc1-c1csc([C@H](C)Nc2nc(C)nc3cc(OC)c(OC)cc23)c1` gave a remaining binding of 78% (cell-free assay, competition with immobilised ligand; 1 µM).
`CCN(CC)CCNC(=O)c1c(C)[nH]c(/C=C2\C(=O)Nc3ccc(F)cc32)c1C` gave an inhibition of 21% (enzyme activity, inhibitor; 10 µM).
The remaining activity of `O=C(Nc1cnn(-c2csc(C(=O)NC3COC3)c2)c1)Nc1ccccc1Cl` is reported as 102% (enzyme activity, inhibitor; 5 µM).
For `CS(=O)(=O)Nc1cccc(-c2csc(NC(=O)CSc3nc4nccnc4c(=O)n3CCc3ccccc3)n2)c1`, the inhibition was -9% (enzyme activity, inhibitor; 10 µM).
For `COc1cc(Cl)c(C(=O)N[C@@H](CN[C@H]2CC[C@@H](N)CC2)Cc2ccc(C#N)cc2)cc1-c1ccc(CN[C@H](C)c2ccc(C)cc2)o1`, the remaining activity was 85% (enzyme activity, inhibitor; 1 µM).
For `CC/C(=N\NC(=O)NCc1cccc(O)c1)c1ccc(O)c(C)c1O`, the inhibition was 19.6% (enzyme activity, inhibitor; 0.1 µM).
`CN([C@@H]1CCc2c(CC(=O)O)c3cc(S(C)(=O)=O)ccc3n2C1)S(=O)(=O)c1ccc(F)cc1` has a remaining binding of 87% (cell-free assay, competition with immobilised ligand; 1 µM).
`C=CC(=O)Nc1cc(Nc2nccc(Nc3cc(Cl)c(F)cc3C(C)(C)O)n2)c(OC)cc1N1CC[C@@H](N(C)C)C1` has an inhibition of 2% (enzyme activity, inhibitor; 1 µM).
With `Cc1ccc(NC(=O)c2ccc(C)c(C(F)(F)F)c2)cc1C#Cc1nn(C2CCC(O)CC2)c2ncnc(N)c12` (centres unmarked) the remaining signal was 117% (cell-free assay; 10 µM).
The activity vs control of `Cc1ccc(C(=O)NCc2ccsc2)cc1C#Cc1cn(C(C)C)c2ncnc(N)c12` is reported as 104% (enzyme activity, inhibitor; 1 µM).
The remaining binding of `O=C(Nc1cccnn1)N1CCC(=Cc2cccc(Oc3ccc(C(F)(F)F)cn3)c2)CC1` is reported as 82% (cell-free assay, competition with immobilised ligand; 1 µM).
For `Cc1ccc(C(=O)Nc2ccc(CN3CCN(C)CC3)c(C(F)(F)F)c2)cc1C#Cc1cnc2cccnn12`, the remaining activity was 77% (enzyme activity; 23.5 nM).
With `CCCOc1ccc(OC)c(F)c1C(=O)c1ccc(C(=O)N[C@@H]2CNC[C@H]2NC(=O)c2ccc3[nH]ncc3c2)cc1` the remaining activity was 67% (enzyme activity, inhibitor; 10 µM).
For `CCOC(=O)c1cc2cc(-c3cc(C(=O)NCc4ccc(C(=O)O)cc4)nn3C)ccc2[nH]1`, the remaining binding was 90% (cell-free assay, competition with immobilised ligand; 0.1 µM).
The inhibition of `Cc1ccc(-n2nc(C(C)(C)C)cc2NC(=O)Nc2ccc(OCCN3CCOCC3)c3ccccc23)cc1` is reported as 16% (enzyme activity, inhibitor; 10 µM).
With `CNC(=O)Nc1ccc2c(c1)CC[C@@]21OC(=O)N(CC(=O)N(Cc2ccc(F)cc2)[C@@H](C)C(F)(F)F)C1=O` the remaining binding was 22% (cell-free assay, competition with immobilised ligand; 1 µM).
The inhibition of `COc1cc2ncnc(Nc3ccc(Oc4ccccc4)c(C)c3C)c2cc1OC` is reported as -5% (enzyme activity, inhibitor; 1 µM).
For `O=C1NC(=O)c2cc(Nc3ccc(F)cc3)c(Nc3ccc(F)cc3)cc21`, the remaining signal was 97.8% (cell-free assay; 0.5 µM).
`Cc1cnc(NC2CCOCC2)nc1-n1cnc(C(=O)NC(CN)c2cc(F)cc(Cl)c2)c1` (centres unmarked) gave a remaining activity of 91% (enzyme activity, inhibitor, radiometric; 1 µM).
With `CC(C)(C)c1nc(-c2cccc(NS(=O)(=O)c3c(F)cccc3F)c2F)c(-c2ccnc(N)n2)s1` the remaining activity was 132% (enzyme activity, inhibitor, radiometric; 1 µM).
